# Assay outcomes (PubChem BioAssay)
# Hits are enriched below; roughly 4% of the tested compounds scored in any of these assays.
# CHO parental Ca – counter-screen for OX1R antagonists: effect in parental CHO cells; inhibition, % at 5.6 µM; AID 463079; 0.63% of 330,000 active; parental CHO-K1, ATP-induced calcium, Fluo-8 fluorescence;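 active means inhibition above that plate's mean sample inhibition plus 3 SD, cut at about 26% in these data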;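 further: 0% = ATP-challenged DMSO wells and 100% = DMSO wells without ATP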
#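 Material: Parental CHO cells | Reagent: ATP | Compound dosing: Single nominal dose of 5.6 µM per compound | Detection: Intracellular calcium via Fluo-8 no-wash fluorescent dye | Read-out: % inhibition of ATP-induced calcium mobilization | Benchmarks: Low control ATP plus DMSO, high control DMSO only | Replicates: Singlicate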
# OX1R antag-1 – blocks the human orexin 1 receptor; O43613; OX1R-expressing cells, FRET antagonist read-out; inhibition, % at 6.6 µM; 1.8% of 330,000 active; AID 485270; in the data active means inhibition mostly above about 38%, no sharp cut-off; inactive means mostly below about 40%;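 further: 0% = agonist challenge alone and 100% = reference antagonist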
# Target sequence (O43613 whole entry, looked up): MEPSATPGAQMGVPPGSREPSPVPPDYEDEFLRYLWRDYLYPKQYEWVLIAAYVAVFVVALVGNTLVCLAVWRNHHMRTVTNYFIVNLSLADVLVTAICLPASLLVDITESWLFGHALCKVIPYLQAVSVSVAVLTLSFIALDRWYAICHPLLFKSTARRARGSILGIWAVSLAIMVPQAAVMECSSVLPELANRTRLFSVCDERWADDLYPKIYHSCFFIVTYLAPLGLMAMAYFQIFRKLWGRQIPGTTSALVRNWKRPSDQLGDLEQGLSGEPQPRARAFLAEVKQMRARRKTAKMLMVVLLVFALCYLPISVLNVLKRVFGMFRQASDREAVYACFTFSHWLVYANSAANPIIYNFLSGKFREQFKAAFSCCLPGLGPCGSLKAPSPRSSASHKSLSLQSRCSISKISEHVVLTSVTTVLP
# TAAR1 agonist – agonists of human TAAR1; CHO RD-HGA16 TAAR1, Fluo-8 calcium fluorescence; vehicle wells 0%, saturating PEA agonist 100%; activation, % at 3 µM; 0.99% of 360,000 active; AID 624467;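 active means activation above the mean activation of all test compounds in the run plus 3 SD, cut at about 38% in these data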
# Target sequence (Q96RJ0 whole entry, looked up): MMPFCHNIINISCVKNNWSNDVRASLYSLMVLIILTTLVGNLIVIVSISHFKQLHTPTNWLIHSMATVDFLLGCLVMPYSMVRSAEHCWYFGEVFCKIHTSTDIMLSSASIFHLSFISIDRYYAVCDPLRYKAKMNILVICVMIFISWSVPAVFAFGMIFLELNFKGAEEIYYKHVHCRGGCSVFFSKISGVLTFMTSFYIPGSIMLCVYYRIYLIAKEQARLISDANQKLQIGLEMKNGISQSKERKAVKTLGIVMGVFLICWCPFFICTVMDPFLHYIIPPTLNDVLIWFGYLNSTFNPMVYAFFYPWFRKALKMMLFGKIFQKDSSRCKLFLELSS
#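 Assay system – CHO-derived RD-HGA16 cells with stable Gα16 and human TAAR1 · Compound dosing – one-point dosing at 3 µM (nominal) · Incubation – 17-24 h seeding, 75 min 37 °C dye, 30 min RT · Measured by – kinetic Fluo-8 calcium fluorescence · Control set – DMSO vehicle as 0%, PEA at EC100 as 100% · Repeats – single well for each compound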
# TAAR1 antag – antagonists of human TAAR1; CHO RD-HGA16 TAAR1, Fluo-8 calcium fluorescence, antagonist; Q96RJ0; 1.5% of 360,000 active; inhibition, % at 3 µM; AID 624466;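 active means inhibition above a per-plate cutoff, the mean inhibition of test compounds on that plate plus 3 SD, cut at about 49% in these data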;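 further: 0% = DMSO plus EC80 beta-PEA response and 100% = DMSO alone without agonist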
#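 Test system: hTAAR1-expressing CHO RD-HGA16 cells, Gα16-coupled; Probe or stimulus: EC80 β-phenethylamine stimulus; Compound dosing: single nominal final test compound concentration of 3 µM; Timing: 140 s kinetic read after compound, 140 s after agonist; Signal: Fluo-8 calcium-sensitive fluorescence; Measure: % inhibition of agonist calcium response; Controls: DMSO and EC80 PEA controls.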
# OX1R antag-2 – antagonists of human orexin 1 receptor. O43613. CHO/OX1R cells, Fluo-8 calcium fluorescence, orexin A. inhibition, % at 5 µM. 0.43% of 330,000 active. AID 434989;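 active means inhibition above its plate's threshold, mean inhibition of all tested compounds on the plate plus 3 SD, cut at about 37% in these data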;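 further: 0% = orexin A challenge wells and 100% = SB-334867-A antagonist wells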
# OX1R Fluo8 conf – OX1R (human) antagonism, confirmed; 38% of 1,100 active; shares compounds with OX1R antag-2; CHO/OX1R cells, orexin A calcium Fluo-8 fluorescence; inhibition, % at 5 µM; in the data active means inhibition above about 29%;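 further: 0% = agonist challenge alone and 100% = reference antagonist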
# CHO Ca triplic – counter-screen for OX1R antagonists: effect in parental CHO cells; parental CHO-K1, ATP-induced calcium, Fluo-8 fluorescence; inhibition, % at 5.6 µM; shares compounds with OX1R antag-2; 9.3% of 1,100 active;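 active means inhibition above a per-plate limit, the mean inhibition of that plate's test compounds plus 3 SD, cut at about 25% in these data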;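 further: 0% = ATP challenge with DMSO and 100% = DMSO without ATP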
# * hit, by the source's call; . = no result given.
SMILES,CHO parental Ca,OX1R antag-1,TAAR1 agonist,TAAR1 antag,OX1R antag-2,OX1R Fluo8 conf,CHO Ca triplic
Cc1nc(Nc2ccc(Cl)cc2)c(C#N)c(=O)[nH]1,7.8,9.9,2.6,-13.0,-11.6,.,.
CN1CCN(c2c([N+](=O)[O-])cnc3ccccc23)CC1,-9.7,15.2,-1.7,-25.6,1.2,.,.
COc1ccc(-c2c(C)c3ccc(O)cc3oc2=O)cc1OC,-19.0,4.9,2.1,-7.8,1.3,.,.
O=C(CSC1=Nc2ccccc2C2CC=NN12)NCc1ccco1 (stereo not drawn),-3.8,32.9,3.8,-15.2,57.5*,24.5,4.3
O=C1CN(C(=O)c2cccs2)c2ccccc2N1,-13.5,5.7,0.8,-8.9,1.3,.,.
Cn1c(SCC(=O)Nc2nccs2)nnc1-c1ccccn1,-6.8,7.8,1.8,-12.6,-5.7,.,.
CC(CO)NS(=O)(=O)c1cc(Cl)ccc1F (stereo not drawn),.,.,2.0,1.4,.,.,.
CCN(c1ccc(OC)cc1)S(=O)(=O)c1cc(-c2cc(C)no2)ccc1C(C)C,5.0,31.2,0.8,-18.5,29.4,-25.1,-10.6
C[C@H]1CNC(=O)c2c(C(=O)N3CCN(c4ccccc4)CC3)ncn21,.,.,-0.1,12.8,.,.,.
COc1ccccc1CNC(=S)NC1CCCC1,-1.4,1.4,3.6,-9.0,-1.3,.,.
C=CCN1C(C(=O)OCC)CSCCS1(=O)=O (stereo not drawn),.,.,2.6,6.4,.,.,.
COc1ccc(Nc2nc(C(F)(F)F)nc(C)c2C#N)cc1,-11.5,14.6,-1.9,-14.9,-10.7,.,.
O=C(CNC(=O)c1ccc(Oc2ccccc2)cc1)OCc1ccc(Br)cc1,16.6,8.2,1.5,6.5,33.7,7.8,2.7
Cc1ccccc1C(=O)N1CCC(C(=O)N2CCN(c3ncccn3)CC2)CC1,-12.1,9.4,2.6,-16.0,-15.1,.,.
Cc1cc(C(=O)N/N=C/c2ccc(C)s2)n[nH]1,6.9,10.7,2.9,1.7,-10.9,.,.
Cc1cc(N2CCN(c3ccc(F)cc3)CC2)nc(-c2ccccc2)n1,-41.1,52.6,1.1,-6.1,37.0,-20.7,-12.0
Cc1nn(C(C)C(=O)NNC(=S)Nc2ccc(F)cc2)c(C)c1[N+](=O)[O-] (stereo not drawn),-5.7,7.9,10.4,5.8,-8.7,.,.
Cc1ccc(CN(C)C(=O)COC(=O)CSc2ccc([N+](=O)[O-])cc2)cc1,-11.6,25.0,-0.6,-14.8,-11.9,.,.
CCN(CC)S(=O)(=O)c1ccc2oc(C(=O)NCc3ccc(F)cc3)c(C)c2c1,19.7,13.2,11.9,26.5,24.6,0.5,-4.7
CCOC(=O)N1CCN(c2cc(C)c(C(C)=O)cc2F)CC1,-23.7,8.8,11.7,-8.8,1.0,.,.
CN(C)S(=O)(=O)n1cnc([C@@H]2[C@@H]3C(=O)OC[C@@H]3C[C@]23N=CN(Cc2ccccc2)C3=O)c1,-4.2,6.0,1.0,10.4,-18.3,.,.
C=CC[C@@H](Cc1ccc(F)cc1)C(=O)OC[C@@H]1CCCN1C(=O)[C@@H](CC=C)CC(=O)N[C@@H](CO)Cc1ccccc1,-20.5,11.7,7.9,10.4,-7.4,.,.
CSc1cccc(NC(=O)CN(c2cc(C)ccc2C)S(C)(=O)=O)c1,1.4,18.8,2.3,-10.5,25.6,1.9,-15.1
Cc1cc(C)n(-c2nc(-c3cccc(Cl)c3)cs2)n1,-25.6,47.0,23.3,-5.2,41.4*,6.5,-16.8
COc1cccc([C@@H]2CC=C(C(=O)O)[C@H](c3ccccc3)N2S(=O)(=O)c2ccc(C)cc2)c1,-14.1,24.4,9.6,8.1,-18.7,.,.
SMILES,CHO parental Ca,OX1R antag-1,TAAR1 agonist,TAAR1 antag,OX1R antag-2,OX1R Fluo8 conf,CHO Ca triplic
O=C(CCc1ccncc1)NC1CCCc2c1cnn2-c1cc(F)cc(F)c1 (stereo not drawn),-13.9,16.2,.,.,45.9*,0.6,-12.1
NC(=O)c1ccc(C(=O)N/N=C/c2cccc(Oc3ccccc3)c2)cc1,.,.,1.6,-1.4,.,.,.
CSCC[C@H](NC(=O)NCc1ccccc1F)C(=O)O,-16.2,6.7,0.1,-6.4,-18.8,.,.
O=C(N[C@@H](Cc1cccnc1)C(=O)N1CCC[C@H]1C(=O)NC1CCCC1)c1ccc(Cl)c(Cl)c1,.,.,2.0,-16.4,.,.,.
CCOc1ccccc1N1CCN(C(=O)c2ccc(S(=O)(=O)Nc3ccccc3)cc2)CC1,2.7,6.3,14.1,-16.3,44.8*,41.0*,-7.3
Cc1cnc(NC(=O)c2cc(-c3ccccc3)nn2-c2ccccc2)s1,.,.,0.0,0.7,.,.,.
CC(C)C(NC(=O)Cc1ccccc1)C(=O)N1CCN(c2cccc(Cl)c2)CC1 (stereo not drawn),5.0,22.1,4.0,34.9,40.9*,20.9,19.4
CCOc1ccc(-c2cc(C(=O)N/N=C/c3cccnc3)c3ccccc3n2)cc1,-48.5,14.9,9.3,42.1,-35.7,.,.
O=C(O)c1ccc(N2C(=O)CC(SC(=NCc3ccc4c(c3)OCO4)Nc3ccc(F)cc3)C2=O)cc1 (stereo not drawn),6.3,27.8,12.9,16.7,32.2,30.9*,-2.7
C=CCC[C@@H](Cc1ccc(F)cc1)C(=O)OC[C@@H]1CCCN1C(=O)[C@H](CC=C)CC(=O)N[C@H](CO)Cc1ccccc1,-5.7,24.2,8.2,10.7,65.0*,14.3,-13.9
CCOc1ccc(S(=O)(=O)NN=C(C)c2cccnc2)cc1,-6.3,0.3,11.1,1.8,0.5,.,.
O=C(OCC(=O)N(Cc1ccccc1)Cc1ccccc1)c1ccccc1O,-7.0,7.8,16.7,29.4,-7.0,.,.
Cc1nn(-c2ccccc2)c(C)c1/C=N/NC(=O)c1cc(-c2cccs2)[nH]n1,-14.5,51.1,9.8,40.3,40.6,65.0*,-11.0
CCn1ncc(/C=N/NS(=O)(=O)c2ccc(Cl)cc2)c1C,-20.3,21.4,6.4,4.2,-8.2,.,.
OCCN(CC(O)Cn1ccc2ccccc21)CC(O)Cn1ccc2ccccc21 (stereo not drawn),19.4,10.5,6.1,13.0,39.0,15.1,5.2
Clc1cccc(-c2nnc(SC/C=C/c3ccccc3)n2Cc2ccco2)c1,18.6,11.9,.,.,48.8*,13.4,-2.6
CC(=O)Nc1ccc(NC(=O)CSC2=NS(=O)(=O)c3cc(Cl)ccc3N2)cc1,-5.7,20.9,0.0,-5.7,-5.6,.,.
O=C(CSCc1ccc(Cl)cc1)N/N=C/c1ccc(OCC(=O)Nc2ccccc2)cc1,14.3,67.9,8.8,57.1*,35.8,6.2,3.6
CCN(CC)CCOC(=O)c1ccc(NC(=O)CCCN2C(=O)/C(=C/c3cccs3)SC2=S)cc1,.,.,17.2,12.2,.,.,.
